Laboratory results: ChEMBL document CHEMBL4118033, “Total Synthesis, Configuration Assignment, and Cytotoxic Activity Evaluation of Protulactone A” (J Nat Prod, 2017)
Activity calls are given as the source filed them.

Legend:
Format in all cases: functional, cell-based
[1] = system: Malme-3M; experiment: Antiproliferative activity against human MALME-3M cells at 10 uM incubated for 48 hrs by sulforhodamine B assay
Outline: (§1)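 Run by the NCI Developmental Therapeutics Program (Division of Cancer Treatment and Diagnosis) as part of the NCI60 human tumour cell line panel screen. Each compound was tested at a single dose of 10 μM. Results are reported as one-dose mean graphs.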

[2] = system: RPMI-8226; experiment: Antiproliferative activity against human RPMI8226 cells at 10 uM incubated for 48 hrs by sulforhodamine B assay; outline: as §1
[3] = system: HOP-92; experiment: Antiproliferative activity against human HOP92 cells at 10 uM incubated for 48 hrs by sulforhodamine B assay; outline: as §1
[4] = system: NCI-H460; experiment: Antiproliferative activity against human NCI-H460 cells at 10 uM incubated for 48 hrs by sulforhodamine B assay; outline: as §1
[5] = system: SW-620; experiment: Antiproliferative activity against human SW620 cells at 10 uM incubated for 48 hrs by sulforhodamine B assay
Outline: (§2)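 Run by the NCI Developmental Therapeutics Program (Division of Cancer Treatment and Diagnosis) as part of the NCI60 human tumour cell line panel. Each compound was tested in vitro at a single dose of 10 μM, and the data are reported as one-dose mean graphs across the panel.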

[6] = system: MDA-MB-435; experiment: Antiproliferative activity against human MDA-MB-435 cells at 10 uM incubated for 48 hrs by sulforhodamine B assay; outline: as §1
[7] = system: SNB-75; experiment: Antiproliferative activity against human SNB75 cells at 10 uM incubated for 48 hrs by sulforhodamine B assay; outline: as §2
[8] = system: NCI-H23; experiment: Antiproliferative activity against human NCI-H23 cells at 10 uM incubated for 48 hrs by sulforhodamine B assay; outline: as §1
[9] = system: NCI-H322M; experiment: Antiproliferative activity against human NCI-H322M cells at 10 uM incubated for 48 hrs by sulforhodamine B assay; outline: as §1
[10] = system: SK-MEL-5; experiment: Antiproliferative activity against human SK-MEL-5 cells at 10 uM incubated for 48 hrs by sulforhodamine B assay; outline: as §1
[11] = system: MOLT-4; experiment: Antiproliferative activity against human MOLT4 cells at 10 uM incubated for 48 hrs by sulforhodamine B assay; outline: as §1
[12] = system: SK-OV-3; experiment: Antiproliferative activity against human SKOV3 cells at 10 uM incubated for 48 hrs by sulforhodamine B assay; outline: as §1
[13] = system: SN12C; experiment: Antiproliferative activity against human SN12C cells at 10 uM incubated for 48 hrs by sulforhodamine B assay; outline: as §1
[14] = system: U-251; experiment: Antiproliferative activity against human U251 cells at 10 uM incubated for 48 hrs by sulforhodamine B assay; outline: as §2
[15] = system: Hs-578T; experiment: Antiproliferative activity against human Hs 578T cells at 10 uM incubated for 48 hrs by sulforhodamine B assay; outline: as §1
[16] = system: KM12; experiment: Antiproliferative activity against human KM12 cells at 10 uM incubated for 48 hrs by sulforhodamine B assay; outline: as §1
[17] = system: T47D; experiment: Antiproliferative activity against human T47D cells at 10 uM incubated for 48 hrs by sulforhodamine B assay; outline: as §2
[18] = system: ACHN; experiment: Antiproliferative activity against human ACHN cells at 10 uM incubated for 48 hrs by sulforhodamine B assay; outline: as §1
[19] = system: OVCAR-5; experiment: Antiproliferative activity against human OVCAR5 cells at 10 uM incubated for 48 hrs by sulforhodamine B assay; outline: as §1
[20] = system: SK-MEL-2; experiment: Antiproliferative activity against human SK-MEL-2 cells at 10 uM incubated for 48 hrs by sulforhodamine B assay; outline: as §1
[21] = system: RXF 393; experiment: Antiproliferative activity against human RXF393 cells at 10 uM incubated for 48 hrs by sulforhodamine B assay; outline: as §1
[22] = system: M14; experiment: Antiproliferative activity against human M14 cells at 10 uM incubated for 48 hrs by sulforhodamine B assay; outline: as §1
[23] = system: DU-145; experiment: Antiproliferative activity against human DU145 cells at 10 uM incubated for 48 hrs by sulforhodamine B assay; outline: as §1
[24] = system: NCI-H226; experiment: Antiproliferative activity against human NCI-H226 cells at 10 uM incubated for 48 hrs by sulforhodamine B assay; outline: as §1
[25] = system: SF-268; experiment: Antiproliferative activity against human SF268 cells at 10 uM incubated for 48 hrs by sulforhodamine B assay; outline: as §1
[26] = system: MDA-MB-468; experiment: Antiproliferative activity against human MDA-MB-468 cells at 10 uM incubated for 48 hrs by sulforhodamine B assay; outline: as §1
[27] = system: HOP-62; experiment: Antiproliferative activity against human HOP62 cells at 10 uM incubated for 48 hrs by sulforhodamine B assay; outline: as §1
[28] = system: CCRF-CEM; experiment: Antiproliferative activity against human CCRF-CEM cells at 10 uM incubated for 48 hrs by sulforhodamine B assay; outline: as §1
[29] = system: A498; experiment: Antiproliferative activity against human A498 cells at 10 uM incubated for 48 hrs by sulforhodamine B assay; outline: as §1
[30] = system: SF-295; experiment: Antiproliferative activity against human SF295 cells at 10 uM incubated for 48 hrs by sulforhodamine B assay; outline: as §1
[31] = system: LOX IMVI; experiment: Antiproliferative activity against human LOXIMVI cells at 10 uM incubated for 48 hrs by sulforhodamine B assay; outline: as §1
[32] = system: NCI-H522; experiment: Antiproliferative activity against human NCI-H522 cells at 10 uM incubated for 48 hrs by sulforhodamine B assay; outline: as §1
[33] = system: HCT-116; experiment: Antiproliferative activity against human HCT116 cells at 10 uM incubated for 48 hrs by sulforhodamine B assay; outline: as §1
[34] = system: TK-10; experiment: Antiproliferative activity against human TK10 cells at 10 uM incubated for 48 hrs by sulforhodamine B assay; outline: as §2
[35] = system: OVCAR-4; experiment: Antiproliferative activity against human OVCAR4 cells at 10 uM incubated for 48 hrs by sulforhodamine B assay; outline: as §1
[36] = system: SK-MEL-28; experiment: Antiproliferative activity against human SK-MEL-28 cells at 10 uM incubated for 48 hrs by sulforhodamine B assay; outline: as §1
[37] = system: HT-29; experiment: Antiproliferative activity against human HT-29 cells at 10 uM incubated for 48 hrs by sulforhodamine B assay; outline: as §1
[38] = system: SF-539; experiment: Antiproliferative activity against human SF539 cells at 10 uM incubated for 48 hrs by sulforhodamine B assay; outline: as §1
[39] = system: HCT-15; experiment: Antiproliferative activity against human HCT15 cells at 10 uM incubated for 48 hrs by sulforhodamine B assay; outline: as §1
[40] = system: UACC-62; experiment: Antiproliferative activity against human UACC62 cells at 10 uM incubated for 48 hrs by sulforhodamine B assay; outline: as §2
[41] = system: HL-60(TB); experiment: Antiproliferative activity against human HL-60(TB) cells at 10 uM incubated for 48 hrs by sulforhodamine B assay
Outline: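 Tested within the NCI60 cancer cell line panel screen run by the Developmental Therapeutics Program (Division of Cancer Treatment and Diagnosis, National Cancer Institute). Each stereoisomer was given at a single dose of 10 μM. Results are reported as one-dose mean graphs.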

[42] = system: IGROV-1; experiment: Antiproliferative activity against human IGROV1 cells at 10 uM incubated for 48 hrs by sulforhodamine B assay; outline: as §1
[43] = system: HCC 2998; experiment: Antiproliferative activity against human HCC2998 cells at 10 uM incubated for 48 hrs by sulforhodamine B assay; outline: as §1
[44] = system: A549; experiment: Antiproliferative activity against human A549/ATCC cells at 10 uM incubated for 48 hrs by sulforhodamine B assay; outline: as §1

Measured: Activity

CC(=O)O[C@H](C)[C@@H]1O[C@@H]2CC(=O)O[C@@H]2[C@H]1O
inactive: [1] | [2] | [3] | [4] | [5] | [6] | [7] | [8] | [9] | [10] | [11] | [12] | [13] | [14] | [15] | [16] | [17] | [18] | [19] | [20] | [21] | [22] | [23] | [24] | [25] | [26] | [27] | [28] | [29] | [30] | [31] | [32] | [33] | [34] | [35] | [36] | [37] | [38] | [39] | [40] | [41] | [42] | [43] | [44]

CC(=O)O[C@@H](C)[C@@H]1O[C@@H]2CC(=O)O[C@@H]2[C@H]1O
inactive: [1] | [2] | [3] | [4] | [5] | [6] | [7] | [8] | [9] | [10] | [11] | [12] | [13] | [14] | [15] | [16] | [17] | [18] | [19] | [20] | [21] | [22] | [23] | [24] | [25] | [26] | [27] | [28] | [29] | [30] | [31] | [32] | [33] | [34] | [35] | [36] | [37] | [38] | [39] | [40] | [41] | [42] | [43] | [44]

CC(=O)O[C@@H](C)[C@H]1O[C@H]2CC(=O)O[C@H]2[C@@H]1O
inactive: [1] | [2] | [3] | [4] | [5] | [6] | [7] | [8] | [9] | [10] | [11] | [12] | [13] | [14] | [15] | [16] | [17] | [18] | [19] | [20] | [21] | [22] | [23] | [24] | [25] | [26] | [27] | [28] | [29] | [30] | [31] | [32] | [33] | [34] | [35] | [36] | [37] | [38] | [39] | [40] | [41] | [42] | [43] | [44]
